Measured values as given in ChEMBL document CHEMBL1121573, “2-(Aminomethyl)phenols, a new class of saluretic agents. 1. Effects of nuclear substitution” (J Med Chem, 1980).

Key:
Canis familiaris [1] = test: Oral diuretic activity was evaluated by measuring Cl- excretion in dog at 5 mg/kg after […] (0-6 hr); assay type: ADME, organism-based, Canis lupus familiaris, Urine; design: dose 5 mg/kg, route intraperitoneal; details: in vivo
Rattus norvegicus [2] = test: Evaluated for salidiuretic activity measured as sodium ion excretion in Rat, administered orally at a dose of 50 mg/kg; assay type: functional, Urine; design: unit not given beside the values; details: route oral
Method in brief: (§1)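 Female Charles-River rats (150–170 g), overnight on sugar diet with water ad libitum. Compound dissolved in DMF, diluted with water containing Tween 80 (final 4% DMF), given po in 5.0 mL; concurrent vehicle placebo. Three rats per metabolism cage; 0–5 h urine analysed for Na+, K+, Cl-. Values: mequiv × 100 per cage, geometric means of three cages per dose; scored 0–6 by Na+.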

Canis familiaris [3] = test: Oral diuretic activity was evaluated by measuring Na+ excretion in dog at 1 mg/kg after ip administration (0-6 hr); assay type: ADME, organism-based, Canis lupus familiaris, Urine; design: dose 1 mg/kg, route intraperitoneal; details: in vivo
Method in brief: (§2)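 Spontaneous urine was pooled with bladder urine collected by catheterization at 6 h. Volume was measured and Na+, K+ and Cl− were determined by standard methods. Values are geometric means.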

Canis familiaris [4] = test: Oral diuretic activity was evaluated by measuring Cl- excretion in dog at 10 mg/kg after […] (0-6 hr); assay type: ADME, organism-based, Canis lupus familiaris, Urine; design: dose 10 mg/kg, route intraperitoneal; details: in vivo
[5] = Evaluated for salidiuretic activity measured as sodium ion excretion in Rat, administered orally at a dose of 16.5 mg/kg; assay type: organism-based; design: dose 16.5 mg/kg; details: Urine; method in brief: as §1
Canis familiaris [6] = test: Oral diuretic activity was evaluated by measuring Na+ excretion in dog at 5 mg/kg after ip administration (0-6 hr); assay type: ADME, organism-based, Canis lupus familiaris, Urine; design: dose 5 mg/kg, route intraperitoneal; details: in vivo; method in brief: as §2
Rattus norvegicus [7] = test: Oral diuretic activity was evaluated by measuring Na+ excretion in Rat at 81 mg/kg […] (0-5 hr); assay type: ADME, organism-based, Urine; design: dose 81 mg/kg; details: in vivo
Rattus norvegicus [8] = test: Compound administered orally at a dose of 81 mg/kg was evaluated for salidiuretic activity measured as sodium ion excretion in Rat; assay type: ADME, organism-based, Urine; design: dose 81 mg/kg, route oral; details: in vivo, po; method in brief: as §1
Canis familiaris [9] = test: Oral diuretic activity was evaluated by measuring K+ excretion in dog at 10 mg/kg after ip administration (0-6 hr); assay type: ADME, organism-based, Canis lupus familiaris, Urine; design: dose 10 mg/kg, route intraperitoneal; details: in vivo; method in brief: as §2
Rattus norvegicus [10] = test: Oral diuretic activity was evaluated by measuring Cl- excretion in Rat at 27 mg/kg […] (0-5 hr); assay type: ADME, organism-based, Urine; design: dose 27 mg/kg; details: in vivo
Rattus norvegicus [11] = test: Oral diuretic activity was evaluated by measuring Na+ excretion in Rat at 9 mg/kg after […] (0-5 hr); assay type: ADME, organism-based, Urine; design: dose 9 mg/kg; details: in vivo, ip
Method in brief: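 Female Charles-River rats (150–170 g) were kept overnight on a sugar diet with water ad libitum. Compound was dissolved in DMF, then diluted with water containing Tween 80 (3 drops/100 mL) to a final 4% DMF, and given po in 5.0 mL. Rats were housed three per metabolism cage. Urine from 0–5 h was analysed for Na+, K+ and Cl−, with concurrent placebo controls. Values are mequiv × 100 per cage, geometric mean of three cages per dose.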

Rattus norvegicus [12] = test: Oral diuretic activity was evaluated by measuring Cl- excretion in Rat at 81 mg/kg after po administration (0-5 hr); details: in vivo
Canis familiaris [13] = test: Oral diuretic activity was evaluated by measuring Na+ excretion in dog at 10 mg/kg after ip administration (0-6 hr); assay type: ADME, organism-based, Canis lupus familiaris, Urine; design: dose 10 mg/kg, route intraperitoneal; details: in vivo; method in brief: as §2
Rattus norvegicus [14] = test: Maximum fall in mean arterial blood pressure was measured in SH rats when compound was administered at 7.5 mg/kg perorally; assay type: functional; details: route oral
Rattus norvegicus [15] = test: Oral diuretic activity was evaluated by measuring K+ excretion in Rat at 81 mg/kg after […] (0-5 hr); assay type: ADME, organism-based, Urine; design: dose 81 mg/kg
Method in brief: (§3)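 Female Charles-River rats (150–170 g) were kept overnight on a sugar diet with water ad libitum. Test substance was dissolved in DMF and diluted with water containing Tween 80 to a final 4% DMF vehicle, then given po in 5.0 mL. Rats were housed three per metabolism cage, and 0–5 h urine was assayed for Na⁺, K⁺ and Cl⁻ alongside concurrent placebo groups. Values are mequiv × 100 per cage, geometric means of three cages per dose.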

Rattus norvegicus [16] = test: Oral diuretic activity was evaluated by measuring K+ excretion in Rat at 9 mg/kg […] (0-5 hr); assay type: ADME, organism-based, Urine; design: dose 9 mg/kg; method in brief: as §3
Rattus norvegicus [17] = test: Oral diuretic activity was evaluated by measuring K+ excretion in Rat at 27 mg/kg […] (0-5 hr); assay type: ADME, organism-based, Urine; design: dose 27 mg/kg; method in brief: as §3
Rattus norvegicus [18] = test: Oral diuretic activity was evaluated by measuring Cl- excretion in Rat at 9 mg/kg […] (0-5 hr); assay type: ADME, organism-based, Urine; design: dose 9 mg/kg; details: in vivo; method in brief: as §3
[19] = Compound administered orally at a dose of 5 mg/kg was evaluated for salidiuretic activity measured as sodium ion excretion in Rat; assay type: organism-based; design: dose 5 mg/kg; details: Urine; method in brief: as §1
Rattus norvegicus [20] = test: Maximum fall in mean arterial blood pressure was measured in SH rats when compound was administered at 3.75 mg/kg perorally; assay type: functional; details: route oral
Rattus norvegicus [21] = test: Maximum fall in mean arterial blood pressure was measured in SH rats when compound was administered at 30 mg/kg perorally; assay type: functional; details: route oral
Canis familiaris [22] = test: Oral diuretic activity was evaluated by measuring K+ excretion in dog at 1 mg/kg after ip administration (0-6 hr); assay type: ADME, organism-based, Canis lupus familiaris, Urine; design: dose 1 mg/kg, route intraperitoneal; details: in vivo; method in brief: as §2
Canis familiaris [23] = test: Salidiuretic activity in dog following i.v. dosing at 5 mg/kg; assay type: functional, Canis lupus familiaris, Urine; design: unit not given beside the values; details: route intravenous
Method in brief: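 Conditioned female mongrel dogs, postabsorptive, got a 500 mL oral water load 1 h before pentobarbital anesthesia (30 mg/kg iv). After replicate 15-min control collections, compound was given as an iv stat injection.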

Canis familiaris [24] = test: Oral diuretic activity was evaluated by measuring K+ excretion in dog at 5 mg/kg after ip administration (0-6 hr); assay type: ADME, organism-based, Canis lupus familiaris, Urine; design: dose 5 mg/kg, route intraperitoneal; details: in vivo; method in brief: as §2

In the case of `NS(=O)(=O)c1cc(C(=O)O)c(NCc2ccco2)cc1Cl` [FUROSEMIDE], the Diuretic activity (Canis familiaris [1]) is reported as 37, the Diuretic activity (Rattus norvegicus [2]) is reported as 2.4 and the Diuretic activity (Canis familiaris [3]) is reported as 11.4. It also gave a Diuretic activity (Canis familiaris [4]) of 43.8, a Diuretic activity [5] of 1.4 and a Diuretic activity (Canis familiaris [6]) of 28.2. The Diuretic activity (Rattus norvegicus [7]) was 2.44, the Diuretic activity (Rattus norvegicus [8]) was 2.9 and the Diuretic activity (Canis familiaris [9]) was 8.4. The Diuretic activity (Rattus norvegicus [10]) was 2.13, the Diuretic activity (Rattus norvegicus [11]) was 0.07 and the Diuretic activity (Rattus norvegicus [12]) was 3.7. For the same molecule, the Diuretic activity (Canis familiaris [13]) was 35, the MAP (Rattus norvegicus [14]) was 10 mmHg and the Diuretic activity (Rattus norvegicus [15]) was 0.77. It also gave a Diuretic activity (Rattus norvegicus [16]) of 0.14, a Diuretic activity (Rattus norvegicus [17]) of 0.55 and a Diuretic activity (Rattus norvegicus [18]) of 0.22. The Diuretic activity [19] was 0.5, the MAP (Rattus norvegicus [20]) was 12 mmHg and the MAP (Rattus norvegicus [21]) was 12 mmHg. For the same molecule, the Diuretic activity (Canis familiaris [22]) was 4.1, the Diuretic activity (Canis familiaris [23]) was 250 and the Diuretic activity (Canis familiaris [24]) was 7.3.
